# In paper PMC9302689 (British Journal of Clinical Pharmacology, 2022):
# Test system: healthy male subjects
# Assay: Pharmaco-EEG
# Format: in vivo, human
# Settings: 12-hour post-dose period
# Procedure, shortened: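 Continuous EEG was recorded from 21 electrodes placed by the 10–20 system, with mastoid electrodes replacing the earlobe ones. Recordings followed IPEG guidelines, twice pre-dose and at 0.5–10 h post-dose. Power spectra for Fz-Cz and Pz-O derivations were split into bands to give total band power (μV). Values were ln-transformed, analysed by MMRM over 12 h against pooled placebo, and back-transformed.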
structure (smiles),measurement,setting,value
"CN1CCC23CCCCC2C1Cc1ccc(C(N)=O)cc13 (stereo not drawn) [ALKS 7119, (9α, 13α)‐17‐methylmorphinan‐3‐carboxamide]","Alpha-power Fz-Cz, LSM CFB",3 mg single oral dose,0.01 Hz
same,"Alpha-power Fz-Cz, estimate of difference compared to placebo",3 mg single oral dose,"0 [−0.97, 0.97] P = 1.00 Hz"
same,"Alpha-power Pz-Oz, LSM CFB",3 mg single oral dose,−0.06 Hz
same,"Alpha-power Pz-Oz, estimate of difference compared to placebo",3 mg single oral dose,"−0.16 [−0.41, 0.10] P = .23 Hz"
same,"Beta-power Fz-Cz, LSM CFB",3 mg single oral dose,0.03 Hz
same,"Beta-power Fz-Cz, estimate of difference compared to placebo",3 mg single oral dose,"−0.09 [−0.31, 0.14] P = .45 Hz"
same,"Beta-power Pz-Oz, LSM CFB",3 mg single oral dose,−0.03 Hz
same,"Beta-power Pz-Oz, estimate of difference compared to placebo",3 mg single oral dose,"−0.16 [−0.36, 0.04] P = .11 Hz"
same,"Delta-power Fz-Cz, LSM CFB",3 mg single oral dose,0 Hz
same,"Delta-power Fz-Cz, estimate of difference compared to placebo",3 mg single oral dose,"−0.11 [−0.32, 0.10] P = .32 Hz"
same,"Delta-power Pz-Oz, LSM CFB",3 mg single oral dose,−0.12 Hz
same,"Delta-power Pz-Oz, estimate of difference compared to placebo",3 mg single oral dose,"−0.18 [−0.41, 0.05] P = .12 Hz"
same,"Gamma-power Fz-Cz, LSM CFB",3 mg single oral dose,0.05 Hz
same,"Gamma-power Fz-Cz, estimate of difference compared to placebo",3 mg single oral dose,"−0.04 [−0.25, 0.16] P = .66 Hz"
same,"Gamma-power Pz-Oz, LSM CFB",3 mg single oral dose,0.09 Hz
same,"Gamma-power Pz-Oz, estimate of difference compared to placebo",3 mg single oral dose,"−0.12 [−0.37, 0.13] P = .35 Hz"
same,"Theta-power Fz-Cz, LSM CFB",3 mg single oral dose,−0.06 Hz
same,"Theta-power Fz-Cz, estimate of difference compared to placebo",3 mg single oral dose,"−0.14 [−0.36, 0.09] P = .23 Hz"
same,"Theta-power Pz-Oz, LSM CFB",3 mg single oral dose,−0.1 Hz
same,"Theta-power Pz-Oz, estimate of difference compared to placebo",3 mg single oral dose,"−0.17 [−0.40, 0.06] P = .15 Hz"
same,"Alpha-power Fz-Cz, LSM CFB",10 mg single oral dose,0.09 Hz
same,"Alpha-power Fz-Cz, estimate of difference compared to placebo",10 mg single oral dose,"0.15 [−0.94, 1.24] P = .79 Hz"
same,"Alpha-power Pz-Oz, LSM CFB",10 mg single oral dose,0.11 Hz
same,"Alpha-power Pz-Oz, estimate of difference compared to placebo",10 mg single oral dose,"0.01 [−0.25, 0.27] P = .94 Hz"
same,"Beta-power Fz-Cz, LSM CFB",10 mg single oral dose,0.08 Hz
same,"Beta-power Fz-Cz, estimate of difference compared to placebo",10 mg single oral dose,"−0.03 [−0.26, 0.19] P = .78 Hz"
same,"Beta-power Pz-Oz, LSM CFB",10 mg single oral dose,0.14 Hz
same,"Beta-power Pz-Oz, estimate of difference compared to placebo",10 mg single oral dose,"0.01 [−0.19, 0.21] P = .91 Hz"
same,"Delta-power Fz-Cz, LSM CFB",10 mg single oral dose,0.05 Hz
same,"Delta-power Fz-Cz, estimate of difference compared to placebo",10 mg single oral dose,"−0.05 [−0.26, 0.16] P = .65 Hz"
same,"Delta-power Pz-Oz, LSM CFB",10 mg single oral dose,0.07 Hz
same,"Delta-power Pz-Oz, estimate of difference compared to placebo",10 mg single oral dose,"0.01 [−0.23, 0.24] P = .96 Hz"
same,"Gamma-power Fz-Cz, LSM CFB",10 mg single oral dose,0.09 Hz
same,"Gamma-power Fz-Cz, estimate of difference compared to placebo",10 mg single oral dose,"−0.01 [−0.21, 0.21] P = .95 Hz"
same,"Gamma-power Pz-Oz, LSM CFB",10 mg single oral dose,0.13 Hz
same,"Gamma-power Pz-Oz, estimate of difference compared to placebo",10 mg single oral dose,"−0.08 [−0.33, 0.17] P = .54 Hz"
same,"Theta-power Fz-Cz, LSM CFB",10 mg single oral dose,0.02 Hz
same,"Theta-power Fz-Cz, estimate of difference compared to placebo",10 mg single oral dose,"−0.05 [−0.28, 0.18] P = .65 Hz"
same,"Theta-power Pz-Oz, LSM CFB",10 mg single oral dose,0.04 Hz
same,"Theta-power Pz-Oz, estimate of difference compared to placebo",10 mg single oral dose,"−0.03 [−0.26, 0.20] P = .79 Hz"
same,"Alpha-power Fz-Cz, LSM CFB",25 mg single oral dose,−0.01 Hz
same,"Alpha-power Pz-Oz, LSM CFB",25 mg single oral dose,−0.01 Hz
same,"Alpha-power Pz-Oz, estimate of difference compared to placebo",25 mg single oral dose,"−0.11 [−0.36, 0.15] P = .41 Hz"
same,"Beta-power Fz-Cz, LSM CFB",25 mg single oral dose,0.05 Hz
same,"Beta-power Fz-Cz, estimate of difference compared to placebo",25 mg single oral dose,"−0.06 [−0.28, 0.16] P = .58 Hz"
same,"Beta-power Pz-Oz, LSM CFB",25 mg single oral dose,0.08 Hz
same,"Beta-power Pz-Oz, estimate of difference compared to placebo",25 mg single oral dose,"−0.04 [−0.24, 0.15] P = .66 Hz"
same,"Delta-power Fz-Cz, LSM CFB",25 mg single oral dose,−0.04 Hz
same,"Delta-power Fz-Cz, estimate of difference compared to placebo",25 mg single oral dose,"−0.14 [−0.35, 0.07] P = .19 Hz"
same,"Delta-power Pz-Oz, LSM CFB",25 mg single oral dose,0 Hz
same,"Delta-power Pz-Oz, estimate of difference compared to placebo",25 mg single oral dose,"−0.06 [−0.31, 0.17] P = .61 Hz"
same,"Gamma-power Fz-Cz, LSM CFB",25 mg single oral dose,0.06 Hz
same,"Gamma-power Fz-Cz, estimate of difference compared to placebo",25 mg single oral dose,"−0.04 [−0.04, 0.16] P = .69 Hz"
same,"Gamma-power Pz-Oz, LSM CFB",25 mg single oral dose,0.16 Hz
same,"Gamma-power Pz-Oz, estimate of difference compared to placebo",25 mg single oral dose,"−0.05 [−0.30, 0.20] P = .70 Hz"
same,"Theta-power Fz-Cz, LSM CFB",25 mg single oral dose,−0.06 Hz
same,"Theta-power Fz-Cz, estimate of difference compared to placebo",25 mg single oral dose,"−0.13 [−0.36, 0.09] P = .24 Hz"
same,"Theta-power Pz-Oz, LSM CFB",25 mg single oral dose,−0.04 Hz
same,"Theta-power Pz-Oz, estimate of difference compared to placebo",25 mg single oral dose,"−0.11 [−0.35, 0.12] P = .33 Hz"
same,"Alpha-power Fz-Cz, LSM CFB",50 mg single oral dose,0.08 Hz
same,"Alpha-power Fz-Cz, estimate of difference compared to placebo",50 mg single oral dose,"0.13 [−0.81, 1.07] P = .79 Hz"
same,"Alpha-power Pz-Oz, LSM CFB",50 mg single oral dose,0.03 Hz
same,"Alpha-power Pz-Oz, estimate of difference compared to placebo",50 mg single oral dose,"−0.06 [−0.32, 0.19] P = .62 Hz"
same,"Beta-power Fz-Cz, LSM CFB",50 mg single oral dose,0.04 Hz
same,"Beta-power Fz-Cz, estimate of difference compared to placebo",50 mg single oral dose,"−0.07 [−0.31, 0.15] P = .51 Hz"
same,"Beta-power Pz-Oz, LSM CFB",50 mg single oral dose,0.13 Hz
same,"Beta-power Pz-Oz, estimate of difference compared to placebo",50 mg single oral dose,"0 [−0.20, 0,20] P = 1.00 Hz"
same,"Delta-power Fz-Cz, LSM CFB",50 mg single oral dose,0 Hz
same,"Delta-power Fz-Cz, estimate of difference compared to placebo",50 mg single oral dose,"−0.10 [−0.31, 0.11] P = .34 Hz"
same,"Delta-power Pz-Oz, LSM CFB",50 mg single oral dose,0.08 Hz
same,"Delta-power Pz-Oz, estimate of difference compared to placebo",50 mg single oral dose,"0.02 [−0.21, 0.25] P = .87 Hz"
same,"Gamma-power Fz-Cz, LSM CFB",50 mg single oral dose,0.01 Hz
same,"Gamma-power Fz-Cz, estimate of difference compared to placebo",50 mg single oral dose,"−0.09 [−0.31, 0.11] P = .39 Hz"
same,"Gamma-power Pz-Oz, LSM CFB",50 mg single oral dose,0.08 Hz
same,"Gamma-power Pz-Oz, estimate of difference compared to placebo",50 mg single oral dose,"−0.12 [−0.38, 0.13] P = .33 Hz"
same,"Theta-power Fz-Cz, LSM CFB",50 mg single oral dose,0.02 Hz
same,"Theta-power Fz-Cz, estimate of difference compared to placebo",50 mg single oral dose,"−0.05 [−0.28, 0.17] P = .64 Hz"
same,"Theta-power Pz-Oz, LSM CFB",50 mg single oral dose,0.08 Hz
same,"Theta-power Pz-Oz, estimate of difference compared to placebo",50 mg single oral dose,"0.01 [−0.23, 0.24] P = .95 Hz"
same,"Alpha-power Fz-Cz, LSM CFB",75 mg single oral dose,0.16 Hz
same,"Alpha-power Fz-Cz, estimate of difference compared to placebo",75 mg single oral dose,"0.32 [−0.64, 1.29] P = .51 Hz"
same,"Alpha-power Pz-Oz, LSM CFB",75 mg single oral dose,0.14 Hz
same,"Alpha-power Pz-Oz, estimate of difference compared to placebo",75 mg single oral dose,"0.04 [−0.22, 0.30] P = .75 Hz"
same,"Beta-power Fz-Cz, LSM CFB",75 mg single oral dose,0.21 Hz
same,"Beta-power Fz-Cz, estimate of difference compared to placebo",75 mg single oral dose,"0.09 [−0.13, 0.32] P = .40 Hz"
same,"Beta-power Pz-Oz, LSM CFB",75 mg single oral dose,0.17 Hz
same,"Beta-power Pz-Oz, estimate of difference compared to placebo",75 mg single oral dose,"0.04 [−0.16, 0.24] P = .69 Hz"
same,"Delta-power Fz-Cz, LSM CFB",75 mg single oral dose,0.17 Hz
same,"Delta-power Fz-Cz, estimate of difference compared to placebo",75 mg single oral dose,"0.06 [−0.15, 0.27] P = .55 Hz"
same,"Delta-power Pz-Oz, LSM CFB",75 mg single oral dose,0.1 Hz
same,"Delta-power Pz-Oz, estimate of difference compared to placebo",75 mg single oral dose,"0.04 [−0.21, 0.27] P = .76 Hz"
same,"Gamma-power Fz-Cz, LSM CFB",75 mg single oral dose,0.27 Hz
same,"Gamma-power Fz-Cz, estimate of difference compared to placebo",75 mg single oral dose,"0.17 [−0.03, 0.37] P = .10 Hz"
same,"Gamma-power Pz-Oz, LSM CFB",75 mg single oral dose,0.27 Hz
same,"Gamma-power Pz-Oz, estimate of difference compared to placebo",75 mg single oral dose,"0.06 [−0.19, 0.32] P = .64 Hz"
same,"Theta-power Fz-Cz, LSM CFB",75 mg single oral dose,0.18 Hz
same,"Theta-power Fz-Cz, estimate of difference compared to placebo",75 mg single oral dose,"0.11 [−0.12, 0.33] P = .34 Hz"
